{
  "source": "ChEMBL document CHEMBL2062482",
  "about": "(J Med Chem, 2012)",
  "key": {"[1]": {"test_system": "Canis familiaris", "assay": "Terminal half life in Beagle dog at 1 mg/kg, iv", "assay_type": "ADME, organism-based, Canis lupus familiaris", "set-up": "dose 1 mg/kg, route intravenous", "conditions": "in vivo", "how_it_was_run": "(§1)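 Single IV bolus, plasma sampled serially to 24 h post-dose, drug measured by LC-MS/MS, parameters by non-compartmental analysis. Rats and monkeys n = 3 per dose, dogs n = 3 at 1 mg/kg and n = 2 at 20 mg/kg. Nude mice n = 27 per dose level, n = 3 per time point. Mice received the HCl salt in 10% hydroxypropyl-β-cyclodextrin; rats, dogs and monkeys received the TFA salt in PBS.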"}, "[2]": {"test_system": "Mus musculus", "assay": "AUC in mouse at 100 mg/kg, po", "assay_type": "ADME, organism-based, Plasma", "set-up": "dose 100 mg/kg, route oral", "conditions": "in vivo", "how_it_was_run": "(§2)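 Female mice given the mono-TFA salt orally at 100 mg/kg as a solution in PBS.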"}, "[3]": {"test_system": "Cynomolgus monkey", "assay": "Volume of distribution at steady state in cynomolgus monkey at 1 mg/kg, iv", "assay_type": "ADME, organism-based, Macaca fascicularis", "set-up": "dose 1 mg/kg, route intravenous", "conditions": "in vivo", "how_it_was_run": "(§3)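 Single IV bolus at 1 or 20 mg/kg of TFA salt in phosphate-buffered saline to male Sprague-Dawley rats (n = 3 per dose), Beagle dogs (n = 3 at 1 mg/kg, male; n = 2 at 20 mg/kg, male/female) and male cynomolgus monkeys (n = 3 per dose). Serial plasma to 24 h; LC-MS/MS; non-compartmental analysis.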"}, "[4]": {"test_system": "MDA-MB-231", "assay": "Antitumor activity against human MDA-MB-231 cells xenografted in mouse assessed as reduction in tumor volume at 100 mg/kg, po administered once in week measured on day 21 relative to control", "set-up": "scale not given: the % may be the effect or the level left"}, "[5]": {"test_system": "Rattus norvegicus", "assay": "Terminal half life in Sprague-Dawley rat at 20 mg/kg, iv", "assay_type": "ADME, organism-based", "set-up": "dose 20 mg/kg, route intravenous", "conditions": "in vivo", "how_it_was_run": "as §1"}, "[6]": {"assay": "Cmax in Beagle dog at 20 mg/kg, iv", "assay_type": "ADME, organism-based, Canis lupus familiaris", "set-up": "dose 20 mg/kg, route intravenous", "conditions": "in vivo", "how_it_was_run": "as §1"}, "[7]": {"test_system": "Rattus norvegicus", "assay": "Volume of distribution at steady state in Sprague-Dawley rat at 1 mg/kg, iv", "assay_type": "ADME, organism-based", "set-up": "dose 1 mg/kg, route intravenous", "conditions": "in vivo", "how_it_was_run": "as §3"}, "[8]": {"test_system": "Cynomolgus monkey", "assay": "AUC (0 to infinity) in cynomolgus monkey at 1 mg/kg, iv", "assay_type": "ADME, organism-based, Macaca fascicularis, Plasma", "set-up": "time infinity, dose 1 mg/kg, route intravenous", "conditions": "in vivo", "how_it_was_run": "as §1"}, "[9]": {"test_system": "Canis familiaris", "assay": "Cmax in Beagle dog at 1 mg/kg, iv", "assay_type": "ADME, organism-based, Canis lupus familiaris", "set-up": "dose 1 mg/kg, route intravenous", "conditions": "in vivo", "how_it_was_run": "as §1"}, "[10]": {"test_system": "Mus musculus", "assay": "Toxicity in po dosed mouse xenografted with human MDA-MB-231 cells assessed as effect on body weight measured on days 28", "assay_type": "organism-based", "conditions": "in vivo", "how_it_was_run": "(§4)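 MDA-MB-231 cells (1.5 × 10^7, 1:1 Matrigel in PBS) implanted subcutaneously in right flank of female nude mice aged 6–8 weeks; ten per group, mean starting tumor 168 mm3. Oral gavage in PBS vehicle, 4.0 mL/kg, schedules including 10, 50 or 100 mg/kg weekly, 10 mg/kg daily or every third day. Body weights measured twice weekly.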"}, "[11]": {"test_system": "Rattus norvegicus", "assay": "AUC (0 to infinity) in Sprague-Dawley rat at 1 mg/kg, iv", "assay_type": "ADME, organism-based, Plasma", "set-up": "time infinity, dose 1 mg/kg, route intravenous", "conditions": "in vivo", "how_it_was_run": "as §1"}, "[12]": {"test_system": "Rattus norvegicus", "assay": "Terminal half life in Sprague-Dawley rat at 1 mg/kg, iv", "assay_type": "ADME, organism-based", "set-up": "dose 1 mg/kg, route intravenous", "conditions": "in vivo", "how_it_was_run": "as §1"}, "[13]": {"assay": "Volume of distribution at steady state in Beagle dog at 1 mg/kg, iv", "assay_type": "ADME, organism-based, Canis lupus familiaris", "set-up": "dose 1 mg/kg, route intravenous", "conditions": "in vivo, read-out: Vdss", "how_it_was_run": "as §3"}, "[14]": {"test_system": "Rattus norvegicus", "assay": "AUC (0 to infinity) in Sprague-Dawley rat at 20 mg/kg, iv", "assay_type": "ADME, organism-based, Plasma", "set-up": "time infinity, dose 20 mg/kg, route intravenous", "conditions": "in vivo", "how_it_was_run": "as §1"}, "[15]": {"test_system": "Canis familiaris", "assay": "Terminal half life in Beagle dog at 20 mg/kg, iv", "assay_type": "ADME, organism-based, Canis lupus familiaris", "set-up": "dose 20 mg/kg, route intravenous", "conditions": "in vivo", "how_it_was_run": "as §1"}, "[16]": {"test_system": "Mus musculus", "assay": "Toxicity in mouse xenografted with human MDA-MB-231 cells assessed as effect on body weight at 100 mg/kg, po after 28 days", "assay_type": "organism-based", "set-up": "dose 100 mg/kg, route oral", "conditions": "in vivo, 672 h", "how_it_was_run": "as §4"}, "[17]": {"test_system": "Rattus norvegicus", "assay": "Cmax in Sprague-Dawley rat at 1 mg/kg, iv", "assay_type": "ADME, organism-based", "set-up": "dose 1 mg/kg, route intravenous", "conditions": "in vivo", "how_it_was_run": "as §1"}, "[18]": {"test_system": "Cynomolgus monkey", "assay": "Terminal half life in cynomolgus monkey at 1 mg/kg, iv", "assay_type": "ADME, organism-based, Macaca fascicularis", "set-up": "dose 1 mg/kg, route intravenous", "conditions": "in vivo", "how_it_was_run": "as §1"}, "[19]": {"test_system": "Cynomolgus monkey", "assay": "Volume of distribution at steady state in cynomolgus monkey at 20 mg/kg, iv", "assay_type": "ADME, organism-based, Macaca fascicularis", "set-up": "dose 20 mg/kg, route intravenous", "conditions": "in vivo", "how_it_was_run": "as §3"}, "[20]": {"test_system": "Canis familiaris", "assay": "AUC (0 to infinity) in Beagle dog at 20 mg/kg, iv", "assay_type": "ADME, organism-based, Canis lupus familiaris, Plasma", "set-up": "time infinity, dose 20 mg/kg, route intravenous", "conditions": "in vivo", "how_it_was_run": "as §1"}, "[21]": {"test_system": "Cynomolgus monkey", "assay": "AUC (0 to infinity) in cynomolgus monkey at 20 mg/kg, iv", "assay_type": "ADME, organism-based, Macaca fascicularis, Plasma", "set-up": "time infinity, dose 20 mg/kg, route intravenous", "conditions": "in vivo", "how_it_was_run": "as §1"}, "[22]": {"test_system": "Rattus norvegicus", "assay": "Volume of distribution at steady state in Sprague-Dawley rat at 20 mg/kg, iv", "assay_type": "ADME, organism-based", "set-up": "dose 20 mg/kg, route intravenous", "conditions": "in vivo", "how_it_was_run": "as §3"}, "[23]": {"test_system": "Rattus norvegicus", "assay": "Cmax in Sprague-Dawley rat at 20 mg/kg, iv", "assay_type": "ADME, organism-based", "set-up": "dose 20 mg/kg, route intravenous", "conditions": "in vivo", "how_it_was_run": "as §1"}, "[24]": {"test_system": "Cynomolgus monkey", "assay": "Cmax in cynomolgus monkey at 20 mg/kg, iv", "assay_type": "ADME, organism-based, Macaca fascicularis", "set-up": "dose 20 mg/kg, route intravenous", "conditions": "in vivo", "how_it_was_run": "as §1"}, "[25]": {"test_system": "Mus musculus", "assay": "Cmax in mouse at 100 mg/kg, po", "assay_type": "ADME, organism-based", "set-up": "dose 100 mg/kg, route oral", "conditions": "in vivo", "how_it_was_run": "as §2"}, "[26]": {"test_system": "Cynomolgus monkey", "assay": "Terminal half life in cynomolgus monkey at 20 mg/kg, iv", "assay_type": "ADME, organism-based, Macaca fascicularis", "set-up": "dose 20 mg/kg, route intravenous", "conditions": "in vivo", "how_it_was_run": "as §1"}, "[27]": {"test_system": "Canis familiaris", "assay": "AUC (0 to infinity) in Beagle dog at 1 mg/kg, iv", "assay_type": "ADME, organism-based, Canis lupus familiaris, Plasma", "set-up": "time infinity, dose 1 mg/kg, route intravenous", "conditions": "in vivo", "how_it_was_run": "as §1"}, "[28]": {"test_system": "Canis familiaris", "assay": "Volume of distribution at steady state in Beagle dog at 20 mg/kg, iv", "assay_type": "ADME, organism-based, Canis lupus familiaris", "set-up": "dose 20 mg/kg, route intravenous", "conditions": "in vivo", "how_it_was_run": "as §3"}, "[29]": {"test_system": "Cynomolgus monkey", "assay": "Cmax in cynomolgus monkey at 1 mg/kg, iv", "assay_type": "ADME, organism-based, Macaca fascicularis", "set-up": "dose 1 mg/kg, route intravenous", "conditions": "in vivo", "how_it_was_run": "as §1"}},
  "data": [
    {"smiles": "CN[C@@H](C)C(=O)N[C@H](C(=O)N1CCC[C@H]1C(=O)Nc1snnc1-c1ccccc1)C1CCCCC1.O=C(O)C(F)(F)F", "values": [
      {"measurement": "beta t1/2", "setting": "[1]", "value": 54, "unit": "min"},
      {"measurement": "AUC", "setting": "[2]", "value": 203.5, "unit": "µM·h"},
      {"measurement": "Vdss", "setting": "[3]", "value": 1.6, "unit": "L/kg"},
      {"measurement": "Activity", "setting": "[4]", "value": 85, "unit": "%"},
      {"measurement": "beta t1/2", "setting": "[5]", "value": 50.4, "unit": "min"},
      {"measurement": "Cmax", "setting": "[6]", "value": 30, "unit": "µM"},
      {"measurement": "Vdss", "setting": "[7]", "value": 2, "unit": "L/kg"},
      {"measurement": "AUC", "setting": "[8]", "value": 0.71, "unit": "µM·h"},
      {"measurement": "Cmax", "setting": "[9]", "value": 3.8, "unit": "µM"},
      {"measurement": "Activity", "setting": "[10]", "value": ">= 5%"},
      {"measurement": "AUC", "setting": "[11]", "value": 0.51, "unit": "µM·h"},
      {"measurement": "beta t1/2", "setting": "[12]", "value": 25.8, "unit": "min"},
      {"measurement": "Vd", "setting": "[13]", "value": 1, "unit": "L/kg"},
      {"measurement": "AUC", "setting": "[14]", "value": 25, "unit": "µM·h"},
      {"measurement": "beta t1/2", "setting": "[15]", "value": 120, "unit": "min"},
      {"measurement": "Activity", "setting": "[16]", "value": "Toxic"},
      {"measurement": "Cmax", "setting": "[17]", "value": 1.1, "unit": "µM"},
      {"measurement": "beta t1/2", "setting": "[18]", "value": 26.4, "unit": "min"},
      {"measurement": "Vdss", "setting": "[19]", "value": 2.2, "unit": "L/kg"},
      {"measurement": "AUC", "setting": "[20]", "value": 36, "unit": "µM·h"},
      {"measurement": "AUC", "setting": "[21]", "value": 19, "unit": "µM·h"},
      {"measurement": "Vdss", "setting": "[22]", "value": 1.7, "unit": "L/kg"},
      {"measurement": "Cmax", "setting": "[23]", "value": 31, "unit": "µM"},
      {"measurement": "Cmax", "setting": "[24]", "value": 24, "unit": "µM"},
      {"measurement": "Cmax", "setting": "[25]", "value": 53.7, "unit": "µM"},
      {"measurement": "beta t1/2", "setting": "[26]", "value": 46.2, "unit": "min"},
      {"measurement": "AUC", "setting": "[27]", "value": 2.1, "unit": "µM·h"},
      {"measurement": "Vdss", "setting": "[28]", "value": 1.5, "unit": "L/kg"},
      {"measurement": "Cmax", "setting": "[29]", "value": 1.46, "unit": "µM"}
    ]}
  ]
}
